The list is not random: actives were taken first. Their share in the collection is about 3.1%.
Cneo AK release – Cryptococcus neoformans lysis via adenylate kinase release. C. neoformans lysis, adenylate kinase release luminescence, 4 h; normalised: neutral wells 0, clomiphene wells 100. lysis activity, % at 15 µM. actives 0.2% (n = 360,000);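 active = mean lysis activity across replicates of at least 80%, whatever share of replicates individually reach that level; inactive = mean lysis activity below 80%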
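Material: C. neoformans cells | Amount: Yeast cell density of 5 × 10^6 cells/mL | Medium: Fresh YPD growth medium | Dosing: Single dose | Times: Static 4 h at 37 °C with compound, 1 h detection | Detection: AK luminescence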
miR-122 sensor – inhibitors of miR-122 in Huh7 cells; AID 602342; Huh7 miR-122 Renilla luciferase sensor, 48 h; neutral wells = 0, positive control = 100; activation (reporter increase), % at 12.5 µM; actives 0.3% (n = 340,000);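 active = mean replicate activation score at least 90 and every replicate individually at or above 90; inconclusive = only one of the two criteria met; inactive = neither criterion met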;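 also: higher luciferase means less miR-122 activity so hits act as miR-122 inhibitors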
DENV2 CPE – DENV2-induced cell death inhibition | DENV2-infected cells, cytopathic effect rescue, plate reader | CPE inhibition, % at 9.99 µM | actives 1.7% (n = 350,000) | AID 651640; in the data active = CPE inhibition above about 20%, passing the limit was not always enough; inconclusive = no clear call, values can overlap the other calls; tested in BHK-21 cells;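 also: 0% = median of neutral control wells and 100% = median of positive control wells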
E-selectin induc – induces E-selectin expression in human endothelial cells; HUVEC E-selectin immunofluorescence imaging; normalized: neutral wells 0, TNF-alpha wells 100; activation, % at 7.58 µM; actives 0.37% (n = 260,000); P16581; AID 686992;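 active = mean E-selectin-positive cell signal at least 10% of the positive control, reached in at least 60% of replicates, without over 20% cell loss; inconclusive = no rule given, readout overlaps actives, possibly toxicity-flagged; inactive = the rest, including those meeting only one limit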
Target sequence (P16581 whole entry, looked up): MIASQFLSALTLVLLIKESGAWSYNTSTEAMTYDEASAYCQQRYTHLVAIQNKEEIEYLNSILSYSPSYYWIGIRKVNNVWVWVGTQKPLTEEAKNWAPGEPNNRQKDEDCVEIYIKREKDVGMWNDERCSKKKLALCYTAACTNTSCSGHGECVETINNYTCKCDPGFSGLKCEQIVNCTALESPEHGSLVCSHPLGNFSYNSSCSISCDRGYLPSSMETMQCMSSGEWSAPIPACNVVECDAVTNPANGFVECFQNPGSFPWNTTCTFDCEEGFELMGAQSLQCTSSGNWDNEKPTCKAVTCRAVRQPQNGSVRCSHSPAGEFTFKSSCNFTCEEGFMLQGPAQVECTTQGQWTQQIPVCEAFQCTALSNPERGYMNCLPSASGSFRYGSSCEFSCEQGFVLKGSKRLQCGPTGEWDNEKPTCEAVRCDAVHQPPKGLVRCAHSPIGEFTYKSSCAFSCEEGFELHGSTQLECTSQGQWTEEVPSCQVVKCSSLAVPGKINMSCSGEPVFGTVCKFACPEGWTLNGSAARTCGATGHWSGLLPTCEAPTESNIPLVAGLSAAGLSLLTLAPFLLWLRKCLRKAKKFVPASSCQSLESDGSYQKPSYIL
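Read-out: % PE-positive cells | Test system: HUVEC | Doses: One compound dose added by pin transfer | Buffer or medium: EGM-2 over gelatin coat | Signal: Immunofluorescence imaging | Benchmarks: TNF-alpha, DMSO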
rRNA inh HTS – inhibitors of bacterial rRNA selective over humanized ribosomes; actives 1.6% (n = 350,000); AID 720706; GFP signal change (wild-type ribosome), % (no concentration beside the values); E. coli WT GFP vs humanized-ribosome RFP mutants, fluorescence, 24 h; hits give low values; DMSO median 0, no signal -100;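 active = significant combined selectivity score with lowered wild-type GFP, culture density cut under 30%, mutant RFP and density less affected; inactive = any of these conditions unmet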
Numbers without * were called inactive; ? = inconclusive; / = not tested or not shown; [ ] = dose if it differs, or a comment.

SMILES	Cneo AK release	miR-122 sensor	DENV2 CPE	E-selectin induc	rRNA inh HTS
CC(C)NC(=O)N1[C@@H]2c3cccc(=O)n3C[C@@H]2[C@@H](CO)[C@@H]1C(=O)N1CCC(Cc2ccccc2)CC1	2	/	8	0	4
Cc1ccc(S(=O)(=O)N2CCCCC2)cc1NC(=O)c1ccc2ccccc2n1	/	/	-4	0	14
COc1ccccc1CN1CC(C(=O)N(C)CCCn2nc(C)cc2C)CCC1=O (stereo not drawn)	-2	-1	52*	0	-1
Cc1noc(C)c1NC(=O)N(C)C[C@@H]1Oc2c(NS(=O)(=O)c3ccccc3)cccc2C(=O)N([C@@H](C)CO)C[C@@H]1C	-53	0[16.7 µM]	125*	0	-3
COc1ccc(CCNc2nc(-c3ccc(O)cc3)cs2)cc1OC	0	4	-3	/	-21
CO[C@@H]1CN(C)C(=O)c2cc(NC(=O)NC3CCCC3)ccc2OC[C@@H](C)NC[C@@H]1C	/	/	/	/	1
C[C@@H](NC(=O)c1nc[nH]c1C(=O)N(C)Cc1ccccc1)c1ccccc1	1	/	35*	0	-2
C[C@H]1CN([C@@H](C)CO)S(=O)(=O)c2ccc(C#Cc3cccc(F)c3)cc2O[C@H]1CN(C)S(=O)(=O)c1ccccc1F	1	-7[16.7 µM]	0	-1	3
O=C1/C(=C/c2cccc(Cl)c2)SC(=S)N1CCC(=O)N1CCCCC1CCO (stereo not drawn)	1	/	-7	0	-22*
C[C@@H]1CCCCO[C@@H](CN(C)C(=O)C2CCCCC2)[C@H](C)CN([C@@H](C)CO)C(=O)c2cc(NC(=O)Nc3ccc(F)cc3)ccc2O1	3	-18[16.7 µM]	25*	0	-1
CSCCC(NC(=O)c1ccccc1)C(=O)NCCCSc1ccccc1 (stereo not drawn)	1	/	-5	/	-23*
C[C@H]1CN([C@@H](C)CO)S(=O)(=O)c2ccc(-c3cccnc3)cc2O[C@H]1CN(C)CC1CCOCC1	23	1[16.7 µM]	1	0	7
COc1ccc(-c2csc(NC(=O)CN3C(=O)NC4(CCCC4)C3=O)n2)cc1	1	/	5	/	0
N#Cc1ccc(-c2ccc3c(c2)[C@@H]2[C@@H](CCN2S(=O)(=O)c2ccccc2F)[C@H](CO)N3)cc1	14	-3[16.7 µM]	6	0	-18
C[C@@H]1CN([C@H](C)CO)C(=O)c2cc(NC(=O)CCCN(C)C)ccc2O[C@@H](C)CCCCO[C@@H]1CN(C)Cc1ccc(C(=O)O)cc1	/	/	2	0	2
C/C=C/c1cnc2c(c1)C(=O)N([C@H](C)CO)C[C@H](C)[C@H](CN(C)C(=O)C1CCC1)O2	/	28[16.7 µM]	/	1	-2
CCNC(=O)[C@H]1[C@H](CO)[C@H]2Cn3c(ccc(-c4cccc(F)c4)c3=O)[C@H]2N1Cc1nccs1	0	6[16.7 µM]	-9	0	-1
O=[N+]([O-])c1cccc(N=Nc2ccc(O)cc2O)c1	-1	-4	5	-2	-21*
NCCCCc1ccc2ccc3cccc4ccc1c2c34	1	/	6	-1	-19*
COc1cccc(CN(C(=O)/C=C/c2ccc(Cl)cc2)C2CCS(=O)(=O)C2)c1 (stereo not drawn)	/	/	7	0	-36*
CN(C)c1ccc(-c2nn3c(-c4ccccc4Cl)nnc3s2)cc1	2	40	/	/	/
CCCC(=O)Nc1ccc2c(c1)C(=O)N(C)C[C@@H](OC)[C@@H](C)CN(Cc1ccc(-c3ccccn3)cc1)[C@@H](C)CO2	-1	/	-6	2	0
Cc1cc(S(=O)(=O)N2CCCC2)ccc1OCC(=O)NCc1ccccc1	1	2	2	0	-1
CN1CCN(C(=O)C[C@@H]2CC[C@H](NC(=O)Cc3ccccn3)[C@@H](CO)O2)CC1	-9	7[16.7 µM]	4	0	4
C[C@@H]1CCCCO[C@@H](CN(C)S(C)(=O)=O)[C@H](C)CN([C@H](C)CO)C(=O)c2cc(NC(=O)Nc3ccc4c(c3)OCO4)ccc2O1	4	3[16.7 µM]	5	0	2
SMILES	Cneo AK release	miR-122 sensor	DENV2 CPE	E-selectin induc	rRNA inh HTS
CO[C@H]1CN(C)C(=O)c2ccc(NC(=O)Nc3ccccc3F)cc2OC[C@H](C)NC[C@H]1C	-4	3[16.7 µM]	-3	0	0
O=C(O)c1cc([N+](=O)[O-])ccc1NCCCc1ccccc1	1	2	-3	1	-57
COc1ccc(-c2ccccc2)cc1NC(=O)c1cccs1	-5	9	49*	/	-5
COc1ccc2c3c(n(C)c2c1)[C@H](CO)N(C(C)=O)CC31CN(C(=O)NC(C)C)C1	/	/	?	0	0
COc1ccccc1C(=O)N1C[C@@H]2[C@H](c3ccccc31)[C@@H](CO)N2C(=O)Cc1ccccc1	1	29[16.7 µM]	-9	0	2
Cc1ccccc1S(=O)(=O)NCC[C@@H]1CC[C@H](NS(=O)(=O)c2ccccc2C)[C@H](CO)O1	48	2[16.7 µM]	1	3	-2
CC(=O)Oc1c(C(C)C)cc(N(C(C)=O)c2ccccc2)cc1C(C)C	/	/	1	-1	-22*
O=C(Cc1ccccn1)NCC[C@@H]1CC[C@@H](NS(=O)(=O)c2ccc(Cl)cc2)[C@@H](CO)O1	5	/	34*	0	4
CNS(=O)(=O)c1cc(NC(=O)c2cnc(SC)n2-c2ccccc2)ccc1C	-2	/	14	0	-21*
CCC/C(O)=C1\C(=O)CCCC1=NCCc1c(C)[nH]c2ccc(C)cc12	1	2	4	0	3
COc1ccccc1C(=O)N1C[C@H]2[C@@H](c3ccccc31)[C@@H](CO)N2C(=O)Cc1ccccc1	101*	43[16.7 µM]	?	0	2
C[C@@H]1CN([C@@H](C)CO)C(=O)Cc2cc(NC(=O)c3ccncc3)ccc2O[C@@H]1CN(C)S(C)(=O)=O	-6	-1[16.7 µM]	-5	37*	4
CCc1ccc(/C=C2\SC(N3CCCC3)=NC2=O)cc1	/	/	/	-1	-15*
Cc1ccc([C@@H]2[C@@H]3C(=O)N(C)C(=O)[C@@H]3[C@]3(C)C(=O)N(Cc4ccc(-c5ccccc5)cc4)CC(=O)N23)o1	-1	-2	92*	0	/
Cc1cccc(CCNC(=O)C2CCCN(S(=O)(=O)c3cnc[nH]3)C2)c1 (stereo not drawn)	0	/	1	/	4
COc1ccc(NC(=O)N(C)C[C@H]2OCCCC[C@@H](C)Oc3ccc(NC(=O)Cc4ccccc4)cc3C(=O)N([C@H](C)CO)C[C@@H]2C)cc1	1	7[16.7 µM]	0	0	2
